# Laboratory results: ChEMBL document CHEMBL1138326, “Structure-based design, synthesis, and biological evaluation of indomethacin derivatives as cyclooxygenase-2 inhibiting nitric oxide donors” (J Med Chem, 2007)
# Columns and labels:
# [1] = target: T1, Prostaglandin G/H synthase 1 (Homo sapiens, UniProt P23219); assay: Inhibition of COX1 in human whole blood assessed as effect on A23187-induced thromboxane B2 production at 100 uM relative to control; values are per cent of control
# [2] = target: T1, Prostaglandin G/H synthase 1; assay: Inhibition of COX1 in human whole blood assessed as effect on A23187-induced thromboxane B2 production; assay type: tissue-based
# [3] = target: T1, Prostaglandin G/H synthase 1; assay: Inhibition of COX1 in human whole blood assessed as effect on A23187-induced thromboxane B2 production at 1 uM relative to control; values are per cent of control
# [4] = target: T1, Prostaglandin G/H synthase 1; assay: Inhibition of COX1 in human whole blood assessed as effect on A23187-induced thromboxane B2 production at 10 uM relative to control; values are per cent of control
# [5] = target: T2, Prostaglandin G/H synthase 2 (Homo sapiens) (UniProt P35354); assay: Inhibition of COX2 in human whole blood assessed as effect on LPS-induced thromboxane B2 production at 30 uM relative to control; values are per cent of control
# T2 sequence (whole entry): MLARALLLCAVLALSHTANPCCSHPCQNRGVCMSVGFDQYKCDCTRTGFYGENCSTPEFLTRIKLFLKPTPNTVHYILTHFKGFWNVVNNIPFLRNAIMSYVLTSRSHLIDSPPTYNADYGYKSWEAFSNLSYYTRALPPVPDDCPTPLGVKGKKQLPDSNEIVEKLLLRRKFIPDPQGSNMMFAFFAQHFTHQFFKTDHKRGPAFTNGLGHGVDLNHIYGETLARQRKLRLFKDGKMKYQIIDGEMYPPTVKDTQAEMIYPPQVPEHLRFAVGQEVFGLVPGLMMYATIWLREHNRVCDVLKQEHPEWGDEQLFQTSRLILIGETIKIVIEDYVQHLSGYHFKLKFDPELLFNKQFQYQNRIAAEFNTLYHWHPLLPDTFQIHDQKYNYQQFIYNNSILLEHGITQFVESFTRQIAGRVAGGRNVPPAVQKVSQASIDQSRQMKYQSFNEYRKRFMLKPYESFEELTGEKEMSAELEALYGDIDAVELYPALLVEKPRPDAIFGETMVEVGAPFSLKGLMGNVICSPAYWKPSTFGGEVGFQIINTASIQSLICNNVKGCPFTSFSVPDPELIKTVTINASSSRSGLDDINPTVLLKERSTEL
# [6] = organism: Homo sapiens; assay: Selectivity for human COX2 over human COX1
# [7] = target: T1, Prostaglandin G/H synthase 1; assay: Inhibition of COX1 in human whole blood assessed as effect on A23187-induced thromboxane B2 production at 3 uM relative to control; values are per cent of control
# [8] = target: T1, Prostaglandin G/H synthase 1; assay: Inhibition of COX1 in human whole blood assessed as effect on A23187-induced thromboxane B2 production at 30 uM relative to control; values are per cent of control
# [9] = system: Rattus norvegicus; assay: Antiinflammatory activity against intrapouch dosed Sprague-Dawley rat carrageenan air-pouch model assessed as reduction of prostaglandin E2 at 45 umol/kg; assay type: functional; set-up: scale not given: the % may be the effect or the level left
# Procedure, shortened: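 Air pouch made with 20 mL sterile air sc on day -6 and 10 mL more on day -3; rats fasted 18 h. Compound in 0.5% methocel injected into the pouch 1 h before carrageenan (1 mL of 1.0% in saline). After 4 h, exudate recovered with PBS/heparin and assayed for PGE2 by enzyme immunoassay.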
# [10] = target: T1, Prostaglandin G/H synthase 1; assay: Inhibition of COX1 in human whole blood assessed as effect on A23187-induced thromboxane B2 production at 0.3 uM relative to control; values are per cent of control
# [11] = system: Rattus norvegicus; assay: Antiinflammatory activity against Sprague-Dawley rat carrageenan air-pouch model assessed as reduction of prostaglandin E2 at 45 umol/kg, po; assay type: functional; set-up: scale not given: the % may be the effect or the level left
# Procedure, shortened: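 Air pouches raised by sc injection of 20 mL sterile air (day -6) plus 10 mL on day -3; rats fasted 18 h. Compound suspended in 0.5% methocel given orally 1 h before intrapouch carrageenan (1 mL of 1.0% in saline). Exudate collected 4 h later after PBS/heparin lavage; PGE2 by enzyme immunoassay. Means ± SEM, n = 6–22; ANOVA with Dunnett's test vs vehicle.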
# T1 sequence (P23219 whole entry): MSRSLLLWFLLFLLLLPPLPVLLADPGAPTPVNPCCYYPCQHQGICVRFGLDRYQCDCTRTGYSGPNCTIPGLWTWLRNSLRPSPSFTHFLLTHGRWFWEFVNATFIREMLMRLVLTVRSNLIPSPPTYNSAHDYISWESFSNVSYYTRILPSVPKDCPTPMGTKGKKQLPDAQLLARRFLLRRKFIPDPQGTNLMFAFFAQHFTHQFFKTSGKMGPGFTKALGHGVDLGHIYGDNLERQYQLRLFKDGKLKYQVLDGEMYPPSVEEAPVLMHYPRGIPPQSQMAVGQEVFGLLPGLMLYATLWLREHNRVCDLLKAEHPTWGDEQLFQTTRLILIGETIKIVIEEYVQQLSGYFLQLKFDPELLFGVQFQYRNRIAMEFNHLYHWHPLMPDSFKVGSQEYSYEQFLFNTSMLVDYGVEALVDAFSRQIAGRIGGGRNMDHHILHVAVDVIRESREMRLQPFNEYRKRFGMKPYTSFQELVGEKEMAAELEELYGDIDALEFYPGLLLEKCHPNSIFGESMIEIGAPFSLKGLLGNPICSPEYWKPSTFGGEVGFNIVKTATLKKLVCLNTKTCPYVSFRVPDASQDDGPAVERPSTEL
Structure (SMILES),residual activity [1],IC50 [2],residual activity [3],residual activity [4],residual activity [7],other results
COc1ccc2c(c1)c(CC(=O)NOCc1ccccc1)c(C)n2C(=O)c1ccc(Cl)cc1,0%,< 0.3 µM,,,,
COc1ccc2c(c1)c(CC(=O)O)c(C)n2Cc1ccc(S(C)(=O)=O)cc1,87%,,,,,
COc1ccc2c(c1)c(CCOC(=O)NS(=O)(=O)NCCCO[N+](=O)[O-])c(C)n2C(=O)c1ccc(Cl)cc1,61%,,100%,100%,,
COc1ccc2c(c1)c(CC(=O)O)c(C)n2CC1CCCCC1,85%,,,,,
COc1cc2c(CC(=O)O)c(C)n(C(=O)c3ccc(Cl)cc3)c2cc1Cl,13%,1.6 µM,61%,24%,41%,residual activity [5]: 0%; Ratio IC50 [6]: 0.4; residual activity [8]: 2%
COc1cc2c(CC(=O)OCc3ccccc3)c(C)n(C(=O)c3ccc(Cl)cc3)c2cc1Cl,58%,> 100 µM,,,,
COc1ccc2c(c1)c(CC(=O)NCCCO[N+](=O)[O-])c(C)n2CC1CCCCC1,100%,,,,,
COc1ccc2c(c1)c(CC(=O)N(OC(C)=O)C(C)=O)c(C)n2C(=O)c1ccc(Cl)cc1,6%,< 1 µM,39%,14%,,
Cc1c(CC(=O)O)c2cc(O)ccc2n1C(=O)c1ccc(Cl)cc1,18%,,100%,55%,80%,residual activity [5]: 0%
Cc1c(CC(=O)NCCCO)c2cc(O)ccc2n1C(=O)c1ccc(Cl)cc1,8%,5.4 µM,83%,40%,58%,residual activity [5]: 4%; residual activity [8]: 7%
COc1ccc2c(c1)c(CCO)c(C)n2CC1CCCCC1,95%,,,,,
COc1ccc2c(c1)c(CC(=O)O)c(C)n2C(=O)c1ccc(Cl)cc1 [INDOMETHACIN],,,,,,Activity [9]: 97%
COc1ccc2c(c1Cl)c(CC(=O)OCc1ccccc1)c(C)n2C(=O)c1ccc(Cl)cc1,65%,> 100 µM,,,,
COc1ccc2c(c1)c(CCNS(=O)(=O)c1ccc(CO[N+](=O)[O-])cc1)c(C)n2C(=O)c1ccc(Cl)cc1,12%,1.9 µM,68%,23%,,
COc1ccc2c(c1)c(CC(=O)NOC(C)=O)c(C)n2C(=O)c1ccc(Cl)cc1,7%,3.6 µM,68%,34%,,
CCOC(=O)Cc1c(C)n(CC2CCCCC2)c2ccc(OC)cc12,85%,,,,,
COc1ccc2c(c1)c(CCO)c(C)n2C(=O)c1ccc(Cl)cc1,0%,2.3 µM,76%,16%,18%,
COc1ccc2c(c1)c(CC(=O)NOCCO)c(C)n2C(=O)c1ccc(Cl)cc1,1%,< 1 µM,,3%,20%,

Structure (SMILES),residual activity [1],IC50 [2],residual activity [3],residual activity [4],residual activity [7],other results
COc1ccc2c(c1)c(CC(=O)NO)c(C)n2C(=O)c1ccc(Cl)cc1 [OXAMETACIN],2%,2.8 µM,84%,29%,,
COc1ccc2c(c1)c(CCNC(=O)c1ccc(CO[N+](=O)[O-])cc1)c(C)n2C(=O)c1ccc(Cl)cc1,,< 1 µM,,,,
COc1ccc2c(c1)c(CC(=O)NOCCCO)c(C)n2C(=O)c1ccc(Cl)cc1,1%,< 0.3 µM,,,,Ratio IC50 [6]: < 0.4; residual activity [10]: 28%
COc1ccc2c(c1)c(CCOC(=O)NCCCO[N+](=O)[O-])c(C)n2C(=O)c1ccc(Cl)cc1,62%,,83%,74%,,
COc1ccc2c(c1)c(CCNS(=O)(=O)CCCO[N+](=O)[O-])c(C)n2C(=O)c1ccc(Cl)cc1,16%,11 µM,100%,57%,68%,residual activity [5]: 7%; Activity [9]: 59%; Activity [11]: 44%; residual activity [8]: 20%
COc1ccc2c(c1)c(CCO[N+](=O)[O-])c(C)n2CC1CCCCC1,93%,,,,,
COc1ccc2c(c1)c(CC(=O)NCCCCO)c(C)n2C(=O)c1ccc(Cl)cc1,1%,2.4 µM,64%,23%,46%,Ratio IC50 [6]: 2
COc1ccc2c(c1)c(CC(=O)NC(CO[N+](=O)[O-])(CO[N+](=O)[O-])CO[N+](=O)[O-])c(C)n2C(=O)c1ccc(Cl)cc1,1%,1.2 µM,50%,11%,16%,
COc1ccc2c(c1)c(CCOC(=O)NS(=O)(=O)OCCCO[N+](=O)[O-])c(C)n2C(=O)c1ccc(Cl)cc1,44%,,,,,
COc1ccc2c(c1)c(CC(=O)NCC(C)(C)CO[N+](=O)[O-])c(C)n2C(=O)c1ccc(Cl)cc1,3%,2.6 µM,78%,25%,45%,residual activity [8]: 3%
COc1ccc2c(c1)c(CCO[N+](=O)[O-])c(C)n2C(=O)c1ccc(Cl)cc1,15%,,69%,73%,,
Cc1c(CC(=O)NCCCO[N+](=O)[O-])c2cc(O)ccc2n1C(=O)c1ccc(Cl)cc1,1%,4.7 µM,,27%,74%,residual activity [5]: 2%; residual activity [8]: 1%
Cc1c(CC(=O)NCCCO[N+](=O)[O-])c2cc(OS(N)(=O)=O)ccc2n1C(=O)c1ccc(Cl)cc1,65%,> 100 µM,100%,92%,,residual activity [5]: 46%; Ratio IC50 [6]: > 4
COc1ccc2c(c1)c(CCN)c(C)n2C(=O)c1ccc(Cl)cc1,1%,> 10 µM,100%,100%,,residual activity [5]: 78%
COc1ccc2c(c1)c(CCNC(=O)NCCCO[N+](=O)[O-])c(C)n2C(=O)c1ccc(Cl)cc1,2%,3 µM,93%,29%,,Ratio IC50 [6]: 0.3
COc1ccc2c(c1)c(CC(=O)NCCCO[N+](=O)[O-])c(C)n2Cc1ccc(S(C)(=O)=O)cc1,53%,,,,,
COc1ccc2c(c1)c(CCNS(=O)(=O)CCCO)c(C)n2C(=O)c1ccc(Cl)cc1,6%,3.7 µM,73%,33%,51%,residual activity [5]: 0%; Ratio IC50 [6]: 3.5; Activity [9]: 98%; Activity [11]: 96%; residual activity [10]: 82%; residual activity [8]: 23%
COc1ccc2c(c1)c(CCP(=O)(O)O)c(C)n2C(=O)c1ccc(Cl)cc1,76%,,,,,
